Entries after “also recorded” stand apart in the source; their conditions may differ. Like-named read-outs stand apart in the source and are kept apart here. Marks after values point to notes of the source that are not given here.
Legend:
[1] = tested on: Influenza A virus H1N1, Influenza A/California/7/2009; format: cell-based
[2] = tested on: Influenza A virus H5N1, Influenza A/Vietnam/1203/2004 × A/PR/8/34 (recombinant H5N1); assay: microbe, parasite or virus in culture; format: cell-based; settings: H5N1|PR/8, MDCK
in vitro [3] = settings: dog
[4] = microsomes; for Mouse Liver Microsomal Stability (% remaining) 0 min: 0 h; for Mouse Liver Microsomal Stability (% remaining) 15 min: 0.25 h; for Mouse Liver Microsomal Stability (% remaining) 30 min: 0.5 h
[5] = tested on: A/PR/8/34 strain of influenza A virus (H1N1); format: cell-based
IFN-β mRNA = assay: RT-PCR analysis of IFN-β mRNA in MDCK cells; format: cell-based; settings: MDCK infected with A/PR/8/34, MOI 2, 20 μM, 6 h
Outline: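 MDCK cells infected with influenza A/PR/8/34 (MOI 2) and incubated with test compound (20 μM) for 6 h, then harvested. IFN-β mRNA detected by RT-PCR, with β-actin mRNA as reference. Poly(I:C)-induced cells were the positive control for IFN-β induction and RT-PCR. Uninfected cells received the same drug treatment and RT-PCR in parallel.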

NS1-pYES yeast strain = assay: Yeast-based NS1 assay: reversal of NS1-induced slow-growth phenotype; format: cell-based; settings: for restoration of yeast growth (reversal of slow growth phenotype): NS1-pYES strain, 50 μM, 22, 42 and 60 h
in vitro [6] = settings: human, Caco-2, Efflux Ratio
Caco-2 monolayer = settings: human, Caco-2, 2 h
[7] = Mouse liver microsomal stability

| Structure (SMILES) | EC50 [1] | EC50 [2] [µM] | CC50 (in vitro [3]) [µM] | Mouse Liver Microsomal Stability (% remaining) 0 min [4] [% remaining] | Mouse Liver Microsomal Stability (% remaining) 15 min [4] [% remaining] | Mouse Liver Microsomal Stability (% remaining) 30 min [4] [% remaining] | dose response in the TCID50 assay [5] | restoration of IFN-β mRNA levels in infected cells (IFN-β mRNA) | restoration of yeast growth (reversal of slow growth phenotype) (NS1-pYES yeast strain) | also measured |
| --- | --- | --- | --- | --- | --- | --- | --- | --- | --- | --- |
| CCOc1cc(-c2c(C#N)c(O)nc3c2c(C)nn3-c2ccc(F)cc2)ccc1O [Compound 1] | single digit micromolar | 28.5 |  |  |  |  |  |  |  | Cytotoxicity towards host MDCK cells (MDCK cells): without toxicity |
| Cc1ccc(-n2nc(C)c3c(-c4ccc(O)c(O)c4)c(C#N)c(N)nc32)cc1C [Compound 4] | single digit micromolar |  | 24.5 | 100 | 78 | 64 | successfully decreased viral titer with increasing concentration | significantly restored IFN-β mRNA levels | show the same behavior |  |
| Cc1nn(-c2ccc(Cl)cc2)c2nc(N)c(C#N)c(-c3ccc(O)c(O)c3)c12 [Compound 6] |  |  | 24.5 | 100 | 93 | 90 | successfully decreased viral titer with increasing concentration | significantly restored IFN-β mRNA levels | show the same behavior | efflux ratio at 2 h (in vitro [6]): 7.78 |
| COc1cc(-c2c(C#N)c(N)nc3c2c(C)nn3-c2ccc(F)cc2)ccc1O [Compound 10] | single digit micromolar | 3.6 | 24.7 | 100 | 74 | 60 | successfully decreased viral titer with increasing concentration | significantly restored IFN-β mRNA levels | show the same behavior |  |
| COc1cc(-c2ccnc3c2c(C)nn3-c2ccc(C(F)(F)F)cc2)ccc1O [Compound 32] | sub-micromolar |  | 19.8 | 100 | 66 | 45 | successfully decreased viral titer with increasing concentration | significantly restored IFN-β mRNA levels | reversal of the slow growth phenotype; also recorded: reversed | Efflux Ratio (Caco-2 monolayer): 1.20^b; selectivity index (SI) [5]: greater than 100 fold; viral suppression (TCID50) [5]: 3 log units; restoration of IFN-β mRNA levels in infected cells (IFN-β mRNA; listed as C00006): Restores IFN-β mRNA levels; efflux ratio at 2 h (in vitro [6]): 2.29; Cytotoxicity towards host MDCK cells (MDCK cells; dog): did not affect cell viability at 5, 10, 50 and 100 μM; acute toxicity in yeast assay (NS1-pYES yeast strain; 50 μM): does not display acute toxicity |
| COc1cc(-c2ccnc3c2c(C)nn3-c2cccc(C(F)(F)F)c2)ccc1O [Compound 33] |  |  | 24.5 |  |  |  |  |  | show the same behavior | Mouse Liver Microsomal Stability (% remaining) 0 min ([7]; 0 min): 100 % remaining; Mouse Liver Microsomal Stability (% remaining) 15 min ([7]; 15 min): 25 % remaining; Mouse Liver Microsomal Stability (% remaining) 30 min ([7]; 30 min): 16 % remaining |
| COc1cccc(-c2ccnc3c2c(C)nn3-c2ccc(F)cc2)c1 [Compound 37] |  |  |  |  |  |  |  |  |  | Cytotoxicity towards host MDCK cells (MDCK cells): exhibited cytotoxicity |
| NC(=O)c1ncn([C@@H]2O[C@H](CO)[C@@H](O)[C@H]2O)n1 [Ribavirin, reference compound] |  | 32.2 |  |  |  |  |  |  |  |  |

Source: paper PMC8290212 (Bioorganic & medicinal chemistry letters, 2019)
